Test [1] in a line: Her2 expression decrease, cell viability multiplex – SKBR3 breast tumor cells, AlphaScreen, ATP viability, primary screen (AID 461;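 active = Her2 level under about 52% in both replicate screens, with viability over 70% of control, limit read from the data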;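 as to Her2 level: lower value means less Her2 protein in the cells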;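 as to viability: percent of carrier control wells set as 100% viability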). Conditions: SKBR3 Her2 protein level, 18-24 h, measured here: SKBR3 viability, ATP luminescence, at 10 µM. For orientation: Alpha assays give light when donor and acceptor beads are brought close together.
Test [2] addresses Receptor tyrosine-protein kinase erbB-2 (Homo sapiens) (UniProt P04626). The test is described as above. The note with it: 18-24 h, at 10 µM, stronger effect = lower value.
Test [3] in a line: reduced viability of SK-BR-3 breast cancer cells – cell-based, 24 h, human, pilot screen (AID 572;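 active = viability at or below 10% of carrier control in both of two separate runs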;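 also: compound exposure lasted between 18 and 24 h rather than exactly 24 h; 100% = carrier-treated control wells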). Conditions: SK-BR-3 viability, CellTiter-Glo luminescence, at 10 µM, stronger effect = lower value. (Cellular ATP, detected with luciferase, serves as a proxy for viable cell number.)
Test [4] can be described thus: HUVEC growth inhibition – cell-based, human, primary screen (AID 575;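 active = viability at or below 30% in both replicate assays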;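 also: 100% = median of untreated cell wells with 0.1% DMSO on each plate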). Conditions: HUVEC proliferation, CellTiter-Glo luminescence, 72 h; at 10 µM; stronger effect = lower value. The gist of the method: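 System – primary HUVEC, no more than 12 passages · Medium – Low-serum (2% FBS) EBM, supplemented · Times – 72 h exposure, 37 °C, 5% CO2, 30 min RT equilibration · Measured by – luminescent ATP assay · Read-out – % viability relative to median vehicle-well signal on each plate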

Test [5] is described as follows: H69AR cell proliferation blockers – human, duplicate replicates, primary screen (AID 580;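 active = viability at or under a set limit in both replicates, limit being median viability minus 3 SD, cut at about 48% in these data, passing the limit was not always enough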;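 also: 100% = mean luminescence of untreated wells and 0% = no signal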). The note with it: H69AR lung tumor cells viability, ATP luminescence, 72 h; at 10 µM; stronger effect = lower value.
A short description of test [6]: MRP1 drug-resistance reversers in H69AR cells – cell-based, doxorubicin co-treatment, pilot screen (AID 601;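 active = viability loss from added drug above about 55%, and viability with drug at most 40%, in both replicates, limit read from the data, passing the limit was not always enough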). Conditions: CellTiter-Glo, 72 h, at 10 µM; for differential viability (reversal): stronger effect = higher value.
Test [7] is described as follows: yeast transport mutant growth inhibition pilot in 384-well plates, post-Golgi transport modulator project (AID 636; in the data active = inhibition above about 31%). Conditions: absorbance 615 nm, about 18 h, stronger effect = higher value.
The nature of test [8]: growth suppression of yeast trafficking mutant, preliminary HTS, modulators of trafficking downstream of Golgi apparatus project, 1536-format plate, OD 615 nm (AID 637). The note with it: yeast transport mutant growth, absorbance 615 nm, 18 h; stronger effect = higher value.
[9] abbreviates: H69AR cells + 2 uM doxorubicin, measured here: viability with 2 uM doxorubicin, stronger effect = lower value.
The mark [10] stands for this setting: H69AR cells, compound alone cytotoxicity.

The results in this text go back to PubChem BioAssay.

The source made the active and inactive calls. Rule as the data show it, unless noted: active = inhibition above about 30%; inactive = the rest.

Chain of Receptor tyrosine-protein kinase erbB-2 (Homo sapiens) (P04626 whole entry, looked up): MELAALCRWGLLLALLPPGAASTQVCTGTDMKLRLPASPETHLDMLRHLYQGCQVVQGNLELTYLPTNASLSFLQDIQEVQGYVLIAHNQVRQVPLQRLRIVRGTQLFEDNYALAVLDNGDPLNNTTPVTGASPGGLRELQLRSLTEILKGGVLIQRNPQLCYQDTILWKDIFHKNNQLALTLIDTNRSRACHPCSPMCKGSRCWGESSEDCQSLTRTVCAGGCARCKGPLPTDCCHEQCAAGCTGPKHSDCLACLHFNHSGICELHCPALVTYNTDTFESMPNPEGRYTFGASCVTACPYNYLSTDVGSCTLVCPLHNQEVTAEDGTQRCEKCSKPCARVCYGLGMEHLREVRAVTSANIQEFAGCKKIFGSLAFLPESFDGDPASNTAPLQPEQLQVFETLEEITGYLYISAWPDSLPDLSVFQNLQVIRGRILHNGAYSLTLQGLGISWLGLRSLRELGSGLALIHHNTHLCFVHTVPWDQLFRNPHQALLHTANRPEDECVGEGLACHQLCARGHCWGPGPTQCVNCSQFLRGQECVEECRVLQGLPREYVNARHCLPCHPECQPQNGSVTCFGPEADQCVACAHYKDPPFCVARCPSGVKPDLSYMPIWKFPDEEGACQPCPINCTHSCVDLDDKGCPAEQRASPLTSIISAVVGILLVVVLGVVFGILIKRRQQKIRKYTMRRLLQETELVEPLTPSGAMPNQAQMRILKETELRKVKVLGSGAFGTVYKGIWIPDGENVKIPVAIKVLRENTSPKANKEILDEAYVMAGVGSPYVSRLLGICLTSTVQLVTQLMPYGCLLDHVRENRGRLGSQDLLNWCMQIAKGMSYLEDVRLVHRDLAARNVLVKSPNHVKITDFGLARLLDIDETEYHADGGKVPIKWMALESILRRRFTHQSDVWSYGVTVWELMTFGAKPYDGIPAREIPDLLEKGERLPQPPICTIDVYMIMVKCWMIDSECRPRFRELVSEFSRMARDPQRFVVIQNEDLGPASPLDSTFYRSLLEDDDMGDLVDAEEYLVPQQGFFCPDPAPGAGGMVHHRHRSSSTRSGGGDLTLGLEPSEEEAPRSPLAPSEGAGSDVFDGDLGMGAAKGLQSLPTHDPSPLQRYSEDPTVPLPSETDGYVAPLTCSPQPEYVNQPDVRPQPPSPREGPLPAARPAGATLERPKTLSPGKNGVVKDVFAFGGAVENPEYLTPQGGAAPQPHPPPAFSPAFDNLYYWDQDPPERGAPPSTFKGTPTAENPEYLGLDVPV

As a reminder, the viability is a read-out of living cells in per cent, often relative to untreated cells. Usually inhibition stands for the relative decrease from the control value, in per cent. On to `Cc1ccc2cc(CN(Cc3ccc4c(c3)OCO4)Cc3nnnn3Cc3ccco3)c(=O)[nH]c2c1C`, for which the viability in test [1] was 98.5%; in test [3], 98.5% (inactive); in test [4] it was 85.1% (inactive); in test [5], 79.6% (inactive); in test [6] (setting [9]), 66.4%; in test [6] (setting [10]) it was 79.6%. The Her2 level in test [2] is 97% (inactive). Besides, the differential viability (reversal) in test [6] (H69AR cells + 2 uM doxorubicin) was 13.3% (inactive). Moreover, the inhibition was -1.33% (inactive) in test [7] and -3.17% (inactive) in test [8].

Consider `O=C(Nc1cccc2ccccc12)c1cnccn1`, for which the viability in test [1] was 82%; in test [3], 82% (inactive); in test [4] it was 92.3% (inactive); in test [5], 95% (inactive); in test [6] (setting [9]) it was 82.5%; in test [6] (setting [10]) it was 95%. Moreover, in test [2], the Her2 level was 88.5% (inactive). Moreover, the differential viability (reversal) in test [6] (H69AR cells + 2 uM doxorubicin) was 12.5% (inactive). The values for the inhibition in test [7] and in test [8] were -7.53% (inactive) and -1.59% (inactive), respectively.

Regarding `CCN(CC)c1ccc(NC(=O)c2cncc(Br)c2)cc1`, the viability in test [1] was 97.5%; in test [3] it was 97.5% (inactive); in test [4], 76.2% (inactive); in test [5] it was 79.9% (inactive); in test [6] (setting [9]), 105%; in test [6] (setting [10]), 79.9%. Also, the Her2 level in test [2] was 91% (inactive). The differential viability (reversal) in test [6] (H69AR cells + 2 uM doxorubicin) is -25.4% (inactive). The inhibition was -4.47% (inactive) in test [7] and 3.77% (inactive) in test [8].

Regarding `CS(=O)(=O)N1CCCC(C(=O)NCc2ccccc2Cl)C1` (stereo not given), the viability was 99% in test [1]; 99% (inactive) in test [3]; 107% (inactive) in test [4]; 86.5% (inactive) in test [5]; 91.3% in test [6] (setting [9]); 86.5% in test [6] (setting [10]). Further, the Her2 level in test [2] was 89% (inactive). In test [6] (H69AR cells + 2 uM doxorubicin), the differential viability (reversal) was -4.79% (inactive). Moreover, the results for the inhibition in test [7] and in test [8] were -1.3% (inactive) and -0.95% (inactive), respectively.

Regarding `O=C1CC(c2ccccc2)n2nc(NC(=O)c3ccccn3)nc2N1` (stereo not given), the viability in test [1] is 104%; in test [3] it was 104% (inactive); in test [4], 84.3% (inactive); in test [5], 66.2% (inactive); in test [6] (setting [9]) it was 84.9%; in test [6] (setting [10]), 66.2%. For the same molecule, the Her2 level in test [2] is 78% (inactive). Also, the differential viability (reversal) in test [6] (H69AR cells + 2 uM doxorubicin) was -18.7% (inactive). The inhibition was -4.59% (inactive) in test [7] and 4.6% (inactive) in test [8].

As to `CC(C)N(C(=O)COC(=O)c1ccc(O)cc1)C(C)C`, the viability is 96.5% in test [1]; 96.5% (inactive) in test [3]; 88.3% (inactive) in test [4]; 97.6% (inactive) in test [5]; 87.8% in test [6] (setting [9]); 97.6% in test [6] (setting [10]). In addition, the Her2 level in test [2] was 87.5% (inactive). In addition, in test [6] (H69AR cells + 2 uM doxorubicin), the differential viability (reversal) is 9.85% (inactive). The figures for the inhibition in test [7] and in test [8] were 0.39% (inactive) and -0.16% (inactive), respectively.

For `CN(C)CCN1C(=O)c2oc3ccc(Cl)cc3c(=O)c2C1c1cccc(Br)c1` (stereo not given), the viability in test [1] was 102%; in test [3], 102% (inactive); in test [4], 87.9% (inactive); in test [5], 77.1% (inactive); in test [6] (setting [9]), 74.2%; in test [6] (setting [10]), 77.1%. In addition, the Her2 level in test [2] was 72.5% (inactive). The differential viability (reversal) in test [6] (H69AR cells + 2 uM doxorubicin) is 2.96% (inactive). Besides, the inhibition in test [7] was -1.17% (inactive); in test [8], -5.5% (inactive).

As to `CCOCCCNC(=O)CC1Oc2ccc(C)cc2NC1=O` (stereo not given), the viability in test [1] was 109%; in test [3], 109% (inactive); in test [4], 86.8% (inactive); in test [5], 94.7% (inactive); in test [6] (setting [9]), 97.7%; in test [6] (setting [10]), 94.7%. The Her2 level in test [2] is 100% (inactive). In test [6] (H69AR cells + 2 uM doxorubicin), the differential viability (reversal) is -3.06% (inactive). Further, the figures for the inhibition in test [7] and in test [8] were -1.6% (inactive) and 5.08% (inactive), respectively.

As for `COc1ccc(C(=O)Nn2c(C3CCC3)nc3ccccc3c2=O)c(OC)c1`, the viability in test [1] was 93.5%; in test [3], 93.5% (inactive); in test [4] it was 85.8% (inactive); in test [5], 111% (inactive); in test [6] (setting [9]), 80.7%; in test [6] (setting [10]) it was 111%. Moreover, the Her2 level in test [2] was 97% (inactive). Also, the differential viability (reversal) in test [6] (H69AR cells + 2 uM doxorubicin) was 30% (inactive). Also, the inhibition in test [7] is -1.56% (inactive); in test [8], 1.9% (inactive).

As for `CC(C)COC(=O)NCC12C=CC(O1)C1C(=O)N(c3ccc(Cl)cc3)C(=O)C12` (stereo not given), the viability was 96% in test [1]; 96% (inactive) in test [3]; 116% (inactive) in test [4]; 89.9% (inactive) in test [5]; 92.5% in test [6] (setting [9]); 89.9% in test [6] (setting [10]). For the same molecule, the Her2 level in test [2] was 99.5% (inactive). The differential viability (reversal) in test [6] (H69AR cells + 2 uM doxorubicin) is -2.55% (inactive). The inhibition in test [7] is -6.16% (inactive); in test [8], -7.3% (inactive).

As for `COc1ccc(CC(NC(C)=O)C(=O)NC2CCN(c3nc(C)cc(C)c3C#N)CC2)c(OC)c1` (stereo not given), the viability was 102% in test [1]; 102% (inactive) in test [3]; 117% (inactive) in test [4]; 104% (inactive) in test [5]; 105% in test [6] (setting [9]); 104% in test [6] (setting [10]). For the same molecule, the Her2 level in test [2] was 100% (inactive). For the same molecule, the differential viability (reversal) in test [6] (H69AR cells + 2 uM doxorubicin) is -0.69% (inactive). For the same molecule, the inhibition was -0.41% (inactive) in test [7] and 2.17% (inactive) in test [8].

As for `COCCCn1c(SCC(=O)Nc2cccc(C)n2)nnc1-c1ccco1`, the viability in test [1] was 95%; in test [3] it was 95% (inactive); in test [4] it was 106% (inactive); in test [5], 98.5% (inactive); in test [6] (setting [9]) it was 85.6%; in test [6] (setting [10]), 98.5%. The Her2 level in test [2] is 82.5% (inactive). In test [6] (H69AR cells + 2 uM doxorubicin), the differential viability (reversal) was 12.9% (inactive). The results for the inhibition in test [7] and in test [8] were -3.6% (inactive) and -2.95% (inactive), respectively.

Regarding `CCC(=NC(C)c1ccccc1)c1c(O)n(C)c(=O)n(C)c1=O` (stereo not given), the viability in test [1] was 94%; in test [3], 94% (inactive); in test [4], 72.8% (inactive); in test [5], 90.7% (inactive); in test [6] (setting [9]), 105%; in test [6] (setting [10]), 90.7%. Besides, the Her2 level in test [2] is 88% (inactive). Moreover, the differential viability (reversal) in test [6] (H69AR cells + 2 uM doxorubicin) is -14.2% (inactive). Besides, the inhibition is -2.89% (inactive) in test [7] and 6.39% (inactive) in test [8].

Turning to `Cc1ccc(NC(=O)CNc2cccc(C)c2C)c(C)c1`, the viability was 106% in test [1]; 106% (inactive) in test [3]; 98.3% (inactive) in test [4]; 79.2% (inactive) in test [5]; 69% in test [6] (setting [9]); 79.2% in test [6] (setting [10]). Besides, the Her2 level in test [2] was 86.5% (inactive). Besides, the differential viability (reversal) in test [6] (H69AR cells + 2 uM doxorubicin) is 10.1% (inactive). The figures for the inhibition in test [7] and in test [8] were -0.53% (inactive) and -1.45% (inactive), respectively.

For the molecule `O=C(Cn1ccc2ccccc2c1=O)NCCC(=O)N1CCN(C(=O)c2ccco2)CC1`, the viability is 89.5% in test [1]; 89.5% (inactive) in test [3]; 102% (inactive) in test [4]; 98.1% (inactive) in test [5]; 91.4% in test [6] (setting [9]); 98.1% in test [6] (setting [10]). Moreover, the Her2 level in test [2] was 109% (inactive). Besides, the differential viability (reversal) in test [6] (H69AR cells + 2 uM doxorubicin) is 6.74% (inactive). For the same molecule, the inhibition was -1.6% (inactive) in test [7] and -2.3% (inactive) in test [8].

As for `O=C(c1ccc2c(c1)OCO2)N1CCCN(C(=O)c2ccc3c(c2)OCO3)CC1`, the viability in test [1] is 89.5%; in test [3] it was 89.5% (inactive); in test [4], 110% (inactive); in test [5] it was 97.9% (inactive); in test [6] (setting [9]) it was 87.2%; in test [6] (setting [10]), 97.9%. The Her2 level in test [2] was 91% (inactive). In test [6] (H69AR cells + 2 uM doxorubicin), the differential viability (reversal) was 10.7% (inactive). For the same molecule, the inhibition in test [7] was -1.95% (inactive); in test [8] it was -1.97% (inactive).
